Calls of active or inactive are those of the source. The rule behind the calls is not given here.
Assays:
Rhodopsin kinase GRK1 = Rhodopsin kinase GRK1 (Bos taurus, UniProt P28327); experiment: Inhibition of bovine GRK1 (1 to 535 residues) after 5 mins after 5 mins in presence of ATP by phosphorimaging assay
[1] = target: G protein-coupled receptor kinase 5 (Bos taurus, UniProt P43249); experiment: Inhibition of bovine GRK5 after 5 mins after 5 mins in presence of ATP by phosphorimaging assay
[2] = Inhibition of mouse PKA using CREBtide as substrate after 30 mins in presence of ATP by ADP-Glo kinase assay
Summary of the method: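 Mouse PKA catalytic subunit activity by ADP-Glo luminescence per kit protocol; inhibition curves fitted to obtain values.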

Mus musculus = experiment: AUC (0 to 7 hrs) in CD-1 mouse at 10 mg/kg, ip administered as single dose by LC-MS/MS analysis; type: ADME, organism-based; design: time < 7 hr, dose 10 mg/kg, route intraperitoneal; conditions: in vivo
Summary of the method: (§1)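 Female CD-1 mice given a single ip dose of 10 mg/kg in 15% DMSO/15% PEG-400/70% PBS (v/v); blood sampled at 0.5, 2, 4 and 7 h, centrifuged, plasma frozen at −80 °C; drug quantified by positive-ion MRM LC–MS/MS; parameters by noncompartmental analysis.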

[3] = Plasma concentration in CD-1 mouse at 10 mg/kg, ip after 4 hrs administered as single dose by LC-MS/MS analysis; type: ADME, organism-based; summary of the method: as §1
[4] = Plasma concentration in CD-1 mouse at 10 mg/kg, ip after 7 hrs administered as single dose by LC-MS/MS analysis; type: ADME, organism-based; summary of the method: as §1
[5] = target: T1, Beta-adrenergic receptor kinase 1 (Mus musculus) (UniProt Q99MK8); experiment: Inhibition of GRK2 in isoproterenol-stimulated C57/BL6 mouse cardiomyocytes assessed as increase in contractility by measuring cell shortening at 1 uM pretreated for 10 mins followed by beta-AR agonist isoproterenol addition for 2 mins
T1 sequence (whole entry): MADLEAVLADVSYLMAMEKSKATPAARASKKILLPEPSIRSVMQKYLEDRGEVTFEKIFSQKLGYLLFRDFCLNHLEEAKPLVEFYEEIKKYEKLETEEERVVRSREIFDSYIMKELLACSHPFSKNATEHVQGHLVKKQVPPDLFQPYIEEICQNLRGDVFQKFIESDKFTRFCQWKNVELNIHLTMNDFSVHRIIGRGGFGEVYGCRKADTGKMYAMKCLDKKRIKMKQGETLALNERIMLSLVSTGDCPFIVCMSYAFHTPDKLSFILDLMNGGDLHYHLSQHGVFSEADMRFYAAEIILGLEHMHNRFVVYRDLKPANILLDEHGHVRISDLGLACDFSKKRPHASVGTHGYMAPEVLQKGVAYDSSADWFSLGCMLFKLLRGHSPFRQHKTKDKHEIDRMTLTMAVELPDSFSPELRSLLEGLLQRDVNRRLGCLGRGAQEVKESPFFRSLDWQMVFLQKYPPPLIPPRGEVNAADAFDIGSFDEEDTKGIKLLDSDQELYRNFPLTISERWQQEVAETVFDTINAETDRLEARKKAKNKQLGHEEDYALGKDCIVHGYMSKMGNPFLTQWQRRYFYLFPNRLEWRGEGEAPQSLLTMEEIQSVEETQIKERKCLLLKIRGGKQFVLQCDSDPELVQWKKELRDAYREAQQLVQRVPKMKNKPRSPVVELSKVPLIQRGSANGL

[6] = target: T1, Beta-adrenergic receptor kinase 1 (Mus musculus); experiment: Inhibition of GRK2 in isoproterenol-stimulated C57/BL6 mouse cardiomyocytes assessed as increase in contractility by measuring cell shortening at 0.5 uM pretreated for 10 mins followed by beta-AR agonist isoproterenol addition for 2 mins
Liver = experiment: Half life in CD-1 mouse liver microsomes at 1 uM measured up to 60 mins in presence of NADPH by LC-MS/MS analysis; type: ADME, microsome; conditions: 1 h
[7] = target: T1, Beta-adrenergic receptor kinase 1 (Mus musculus); conditions: C57/BL6
[8] = target: T1, Beta-adrenergic receptor kinase 1 (Mus musculus); experiment: Inhibition of GRK2 in isoproterenol-stimulated C57/BL6 mouse cardiomyocytes assessed as increase in contractility by measuring cell shortening at 0.1 uM pretreated for 10 mins followed by beta-AR agonist isoproterenol addition for 2 mins

Chain of Rhodopsin kinase GRK1 (P28327 whole entry, the tested form may be a part): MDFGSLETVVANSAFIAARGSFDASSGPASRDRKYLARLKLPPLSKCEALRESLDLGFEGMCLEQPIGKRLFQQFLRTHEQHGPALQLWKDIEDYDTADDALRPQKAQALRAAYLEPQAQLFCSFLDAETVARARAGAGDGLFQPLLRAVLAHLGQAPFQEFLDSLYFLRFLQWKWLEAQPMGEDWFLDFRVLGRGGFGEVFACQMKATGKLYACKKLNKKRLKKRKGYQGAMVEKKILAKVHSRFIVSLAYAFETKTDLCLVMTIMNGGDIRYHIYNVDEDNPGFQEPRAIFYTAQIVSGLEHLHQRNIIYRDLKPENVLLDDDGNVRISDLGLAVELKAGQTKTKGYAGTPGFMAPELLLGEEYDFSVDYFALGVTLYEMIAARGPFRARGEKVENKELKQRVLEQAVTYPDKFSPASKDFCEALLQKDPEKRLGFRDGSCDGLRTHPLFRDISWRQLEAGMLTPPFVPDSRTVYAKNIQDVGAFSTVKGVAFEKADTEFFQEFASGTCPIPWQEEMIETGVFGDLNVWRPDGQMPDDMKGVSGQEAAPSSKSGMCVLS
Chain of G protein-coupled receptor kinase 5 (P43249 whole entry): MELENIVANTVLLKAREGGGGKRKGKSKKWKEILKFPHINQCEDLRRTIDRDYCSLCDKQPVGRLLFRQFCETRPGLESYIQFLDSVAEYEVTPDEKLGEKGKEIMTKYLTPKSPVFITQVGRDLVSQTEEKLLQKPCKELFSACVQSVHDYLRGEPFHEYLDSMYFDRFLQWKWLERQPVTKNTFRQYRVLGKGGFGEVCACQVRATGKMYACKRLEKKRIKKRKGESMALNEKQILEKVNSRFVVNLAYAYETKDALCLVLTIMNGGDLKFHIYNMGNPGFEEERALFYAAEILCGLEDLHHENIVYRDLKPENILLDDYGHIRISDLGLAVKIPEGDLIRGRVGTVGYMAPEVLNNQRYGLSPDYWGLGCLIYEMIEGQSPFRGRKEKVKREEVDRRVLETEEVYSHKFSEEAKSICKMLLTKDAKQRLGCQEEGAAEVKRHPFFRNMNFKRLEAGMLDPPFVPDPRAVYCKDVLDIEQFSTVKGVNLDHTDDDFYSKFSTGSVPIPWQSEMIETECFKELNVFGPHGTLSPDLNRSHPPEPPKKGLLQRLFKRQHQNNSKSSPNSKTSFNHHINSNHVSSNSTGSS

Row | IC50 [2] | SMILES | IC50 (Rhodopsin kinase GRK1) | IC50 [1] | also measured
1 | > 100 µM | COc1ccccc1CNC(=O)c1cc([C@@H]2CCNC[C@H]2COc2ccc3c(c2)OCO3)ccc1F | > 100 µM | > 100 µM | 
2 | > 100 µM | O=C(NCCc1c[nH]cn1)c1cc([C@@H]2CCNC[C@H]2COc2ccc3c(c2)OCO3)ccc1F | > 100 µM | > 100 µM | 
3 |  | Cn1c(CNc2cccc(C(=O)NCc3ccccc3C(F)(F)F)c2)nnc1-c1ccncc1 | 52.1 µM | 9.2 µM | AUC (Mus musculus): 1.9 µM·h; concentration at 4 h [3]: 5 nM; concentration at 7 h [4]: 6 nM
4 | > 100 µM | O=C(NCCc1ccncc1)c1cc([C@@H]2CCNC[C@H]2COc2ccc3c(c2)OCO3)ccc1F | > 100 µM | > 100 µM | 
5 | > 100 µM | Cn1nccc1CNC(=O)c1cc([C@@H]2CCNC[C@H]2COc2ccc3c(c2)OCO3)ccc1F | > 100 µM | > 100 µM | 
6 | > 100 µM | O=C(NCc1cn[nH]c1)c1cc([C@@H]2CCNC[C@H]2COc2ccc3c(c2)OCO3)ccc1F | > 100 µM | > 100 µM | 
7 | > 100 µM | O=C(NCCc1cc[nH]n1)c1cc([C@@H]2CCNC[C@H]2COc2ccc3c(c2)OCO3)ccc1F | > 100 µM | > 100 µM | 
8 | > 100 µM | O=C(NCCc1ccccc1)c1cc([C@@H]2CCNC[C@H]2COc2ccc3c(c2)OCO3)ccc1F | > 100 µM | > 100 µM | 
9 | > 100 µM | O=C(NCc1ccncc1)c1cc([C@@H]2CCNC[C@H]2COc2ccc3c(c2)OCO3)ccc1F | > 100 µM | > 100 µM | 
10 |  | CC1=C(C(=O)Nc2ccc3[nH]ncc3c2)C(c2ccc(F)cc2)NC(=O)N1 (centres undefined) [GSK-180736A] | > 100 µM |  | inhibition [5]: Active; t1/2 (Liver): 20.6 min
11 | > 100 µM | COc1cccc(OC)c1CNC(=O)c1cc(C2NC(=O)NC(C)=C2C(=O)Nc2ccc3[nH]ncc3c2)ccc1F (centres undefined) | > 100 µM | > 100 µM | t1/2 (Liver): 3.82 min
12 | > 100 µM | O=C(NCc1ccn[nH]1)c1cc([C@@H]2CCNC[C@H]2COc2ccc3c(c2)OCO3)ccc1F |  |  | concentration at 4 h [3]: 270 nM; concentration at 7 h [4]: 43 nM; MEC [7]: 0.1 µM; inhibition [8]: Active
13 |  | CCCn1c(CNc2cccc(C(=O)NCc3c(F)cccc3F)c2)nnc1-c1ccncn1 | 9.1 µM | 2.2 µM | 
14 | > 100 µM | O=C(NCCc1ccccn1)c1cc([C@@H]2CCNC[C@H]2COc2ccc3c(c2)OCO3)ccc1F | > 100 µM | > 100 µM | 
15 | > 100 µM | O=C(NCCc1cccnc1)c1cc([C@@H]2CCNC[C@H]2COc2ccc3c(c2)OCO3)ccc1F | > 100 µM | > 100 µM | 
16 | > 100 µM | O=C(Cc1cc([C@@H]2CCNC[C@H]2COc2ccc3c(c2)OCO3)ccc1F)NCCc1ccccn1 | > 100 µM | > 100 µM | 
17 | > 100 µM | Cn1ccc(CNC(=O)c2cc([C@@H]3CCNC[C@H]3COc3ccc4c(c3)OCO4)ccc2F)n1 | > 100 µM | > 100 µM | 
18 | > 100 µM | O=C(Cc1cc([C@@H]2CCNC[C@H]2COc2ccc3c(c2)OCO3)ccc1F)NCCc1cn[nH]c1 | > 100 µM | > 100 µM | 
19 | > 100 µM | O=C(NCCc1cn[nH]c1)c1cc([C@@H]2CCNC[C@H]2COc2ccc3c(c2)OCO3)ccc1F | > 100 µM | > 100 µM | 

Row | SMILES | IC50 [2] | IC50 (Rhodopsin kinase GRK1) | IC50 [1] | also measured
20 | O=C(NCc1cccnc1)c1cc([C@@H]2CCNC[C@H]2COc2ccc3c(c2)OCO3)ccc1F | > 100 µM | > 100 µM | 76.3 µM | 
21 | O=C(Cc1cc([C@@H]2CCNC[C@H]2COc2ccc3c(c2)OCO3)ccc1F)NCc1ccccn1 | 48.2 µM | 60 µM | > 100 µM | 
22 | O=C(NCc1ccccc1)c1cc([C@@H]2CCNC[C@H]2COc2ccc3c(c2)OCO3)ccc1F | > 100 µM | > 100 µM | 84.3 µM | 
23 | O=C(NCc1ccccn1)c1cc([C@@H]2CCNC[C@H]2COc2ccc3c(c2)OCO3)ccc1F | > 100 µM | > 100 µM | 17.1 µM | inhibition [5]: inactive; inhibition [6]: inactive; t1/2 (Liver): 3.15 min
24 | COc1cccc(OC)c1CNC(=O)c1cc([C@@H]2CCNC[C@H]2COc2ccc3c(c2)OCO3)ccc1F | > 100 µM | 32 µM | 38.4 µM | t1/2 (Liver): 24.9 min
25 | Cc1cccc(C)c1CNC(=O)c1cc([C@@H]2CCNC[C@H]2COc2ccc3c(c2)OCO3)ccc1F | > 100 µM | 24.5 µM | 42.3 µM | t1/2 (Liver): 45.9 min
26 | CNC(=O)c1cc([C@@H]2CCNC[C@H]2COc2ccc3c(c2)OCO3)ccc1F | > 100 µM | > 100 µM | > 100 µM | 
27 | Fc1ccc([C@@H]2CCNC[C@H]2COc2ccc3c(c2)OCO3)cc1 [PAROXETINE] | > 100 µM | > 100 µM | > 100 µM | t1/2 (Liver): 24.3 min
28 | O=C(NCc1c(F)cccc1F)c1cc([C@@H]2CCNC[C@H]2COc2ccc3c(c2)OCO3)ccc1F | > 100 µM | > 100 µM | 37.2 µM | 
29 | COc1ccccc1CNC(=O)Cc1cc([C@@H]2CCNC[C@H]2COc2ccc3c(c2)OCO3)ccc1F | 25.8 µM | > 100 µM | > 100 µM | 
30 | Cc1cc(CNC(=O)c2cc([C@@H]3CCNC[C@H]3COc3ccc4c(c3)OCO4)ccc2F)n[nH]1 | > 100 µM | 86.5 µM | 4 µM | t1/2 (Liver): 10.3 min
31 | O=C(NCc1ccccc1C(F)(F)F)c1cc([C@@H]2CCNC[C@H]2COc2ccc3c(c2)OCO3)ccc1F | > 100 µM | > 100 µM | 75.7 µM | 
32 | O=C(NCc1ncc[nH]1)c1cc([C@@H]2CCNC[C@H]2COc2ccc3c(c2)OCO3)ccc1F | > 100 µM | > 100 µM | 14.8 µM | 
33 | O=C(NCCc1c(F)cccc1F)c1cc([C@@H]2CCNC[C@H]2COc2ccc3c(c2)OCO3)ccc1F | > 100 µM | > 100 µM | 10.2 µM | 
34 | O=C(NCc1c(Cl)cccc1Cl)c1cc([C@@H]2CCNC[C@H]2COc2ccc3c(c2)OCO3)ccc1F | > 100 µM | 25.8 µM | 33.2 µM | t1/2 (Liver): 36.4 min

Source: ChEMBL document CHEMBL4043080 (J Med Chem, 2017)
